As usually defined, the IC50 is the concentration that gives 50% inhibition.

The target of data set [1] is T1, ATP-dependent translocase ABCB1 (Homo sapiens, UniProt P08183). Briefly: Inhibition of P-gp overexpressed in human 12D7-MDR cells assessed as inhibition of calcein-AM efflux after 30 mins by flow cytometry. The settings on record: for inhibition (INH): human, 0.5 h. The data set is classed as cell-based. In short, it runs like this: (§1)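 12D7-MDR cells (RPMI 1640, 10% FBS, 37 °C, 5% CO2), 125,000 in suspension in BME with calcein-AM 0.25 µM or NBD-Aba 5 µM final, plus increasing inhibitor concentrations, 30 min at 37 °C, DMSO held at 1%. Controls: GF120918 1 µM (positive), 1% DMSO (negative). Cells resuspended in ice-cold PBS pH 7.4; FL1 flow cytometry, 10,000 cells per point; IC50 from mean fluorescence.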
T1 sequence (P08183 whole entry): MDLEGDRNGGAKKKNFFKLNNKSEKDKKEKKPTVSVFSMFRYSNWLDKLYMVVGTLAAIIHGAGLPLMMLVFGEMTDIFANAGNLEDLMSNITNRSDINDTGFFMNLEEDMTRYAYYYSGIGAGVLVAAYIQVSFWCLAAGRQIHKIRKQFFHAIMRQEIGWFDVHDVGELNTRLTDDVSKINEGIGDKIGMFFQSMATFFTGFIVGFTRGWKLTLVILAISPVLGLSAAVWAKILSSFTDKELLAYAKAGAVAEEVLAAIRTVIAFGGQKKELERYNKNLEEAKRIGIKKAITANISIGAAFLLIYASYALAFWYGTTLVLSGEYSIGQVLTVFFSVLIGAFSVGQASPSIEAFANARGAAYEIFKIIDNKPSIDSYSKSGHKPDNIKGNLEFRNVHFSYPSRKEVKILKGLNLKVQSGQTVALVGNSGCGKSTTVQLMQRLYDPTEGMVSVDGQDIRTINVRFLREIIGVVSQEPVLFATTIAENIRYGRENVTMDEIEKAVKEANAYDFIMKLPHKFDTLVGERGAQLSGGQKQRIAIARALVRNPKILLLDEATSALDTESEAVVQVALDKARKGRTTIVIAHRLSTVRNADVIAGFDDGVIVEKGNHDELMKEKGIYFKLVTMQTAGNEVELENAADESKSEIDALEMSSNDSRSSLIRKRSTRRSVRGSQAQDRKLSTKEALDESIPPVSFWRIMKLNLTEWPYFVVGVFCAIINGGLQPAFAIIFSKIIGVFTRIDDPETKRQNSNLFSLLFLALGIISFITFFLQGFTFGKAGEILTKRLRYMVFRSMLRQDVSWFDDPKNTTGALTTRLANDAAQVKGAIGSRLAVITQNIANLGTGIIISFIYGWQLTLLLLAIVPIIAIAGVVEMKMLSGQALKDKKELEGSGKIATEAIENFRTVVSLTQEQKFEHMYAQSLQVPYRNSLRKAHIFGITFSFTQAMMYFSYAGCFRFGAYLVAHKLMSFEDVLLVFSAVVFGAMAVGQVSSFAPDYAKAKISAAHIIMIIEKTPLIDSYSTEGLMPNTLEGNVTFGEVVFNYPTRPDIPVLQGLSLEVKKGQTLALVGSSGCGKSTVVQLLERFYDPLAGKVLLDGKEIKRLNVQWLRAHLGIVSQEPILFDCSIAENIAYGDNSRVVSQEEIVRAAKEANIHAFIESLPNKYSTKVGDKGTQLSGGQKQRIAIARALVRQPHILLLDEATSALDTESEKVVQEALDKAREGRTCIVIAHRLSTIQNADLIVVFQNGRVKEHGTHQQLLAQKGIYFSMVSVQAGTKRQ

For data set [2], the target named is T1, ATP-dependent translocase ABCB1. Briefly: Inhibition of P-gp overexpressed in human 12D7-MDR cells assessed as inhibition of NBD-Aba efflux after 30 mins by flow cytometry. The data set is classed as cell-based. The note with it: for inhibition (INH): human, 0.5 h. Summed up: as §1
The target is the same in data set [3]. Description: Inhibition of P-gp in human CMEC/D3 cells assessed as inhibition of NBD-Aba efflux after 30 mins by flow cytometry. Type of data set: cell-based. In short, it runs like this:
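hCMEC/D3 brain endothelial cells with endogenous P-gp, grown in supplemented EGM-2 on collagenated flasks. 125,000 cells in suspension in BME with NBD-Aba 5 µM final and increasing inhibitor concentrations, 30 min at 37 °C, 1% DMSO constant. GF120918 1 µM served as positive control. Cells resuspended in ice-cold PBS; FL1 flow cytometry on 10,000 cells; IC50 from mean fluorescence.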

Data set [4] shares this target. Briefly: Inhibition of P-gp in human MCF7/DX1 cells assessed as cellular accumulation of BODIPY-prazosin after 30 mins by flow cytometry. Type of data set: cell-based. The settings on record: mcf7/dx1, 0.5 h. Summed up:
(§2)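 MCF-7/DX1 cells are maintained with 1 µM doxorubicin. 125,000 cells in BME, pretreated with substrate (BODIPY-prazosin 0.5 µM, NBD-Aba 5 µM or doxorubicin 3 µM final), then incubated with increasing inhibitor concentrations for 30 min at 37 °C in 1% DMSO. For doxorubicin, cells are re-pelleted and incubated a further 30 min in inhibitor-containing BME. Read-out: flow cytometry, FL1 for BODIPY-prazosin and NBD-Aba, FL2 (585/42) for doxorubicin; IC50 from mean fluorescence. GF120918 1 µM as positive control.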
For orientation: A flow cytometer gives signals particle by particle.

Data set [5] addresses P-gp (ABCB1) (Homo sapiens, UniProt P08183). Briefly: Ratio of inhibition of P-gp in human CMEC/D3 cells using NBD-Aba as substrate to inhibition of P-gp in human MCF7/DX1 cells using NBD-Aba as substrate. Type of data set: cell-based. The settings on record: CMEC/D3 cells and MCF7/DX1 cells, probe NBD-Aba.
For data set [6], the target named is T1, ATP-dependent translocase ABCB1. Briefly: Inhibition of P-gp in human MCF7/DX1 cells assessed as cellular accumulation of doxorubicin after 30 mins by flow cytometry. The data set is classed as cell-based. The note with it: mcf7/dx1, 0.5 h. In short, it runs like this: as §2
The target is the same in data set [7]. Briefly: Inhibition of P-gp in human MCF7/DX1 cells assessed as cellular accumulation of NBD-Aba after 30 mins by flow cytometry. The data set is classed as cell-based. The settings on record: mcf7/dx1, 0.5 h. In short, it runs like this:
as §2

Data set [8] has the same target. Description: Displacement of [125I]-iodoarylazidoprazosin from human P-gp expressed in baculovirus-infected insect Sf9 cells incubated for 10 mins followed by UV light illumination for 20 mins by autoradiography. Summed up: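 Crude membranes (25 µg) from Sf9 cells infected with BV-MDR1 expressing human P-gp (72 h at 27 °C). Incubated 10 min at room temperature in the dark in 50 mM Tris-HCl pH 7.5 with 1 mM DTT and protease inhibitors, with [125I]-IAAP (~2200 Ci/mmol) and increasing inhibitor, then photo-crosslinked. Controls: 2.5% DMSO or GF120918 10 µM. Autoradiography and densitometry; values as percent of DMSO control, IC50 fitted.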
(Loss of bound radioactivity is the signal in a displacement assay; it reports binding, not function.)

Data set [9] shares this target. Briefly: Inhibition of P-gp in human MCF7/DX1 cells assessed as cellular accumulation of [3H]-daunomycin after 30 mins by scintillation counting analysis. The data set is classed as cell-based. The note with it: mcf7/dx1, 40 min, in the assay text read “40 mins” for “30 mins”. In short, it runs like this:
(§3)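 MCF-7/DX1 cells, 500,000 per well, seeded the day before and washed with ice-cold PBS. Incubated 40 min at 37 °C in BME with 5% calf serum, 0.25 µCi/mL [3H]-daunomycin and varying inhibitor concentrations; GF120918 1 µM as positive control. Cells washed, trypsinized 1 h at 37 °C, then scintillation counted. Counts normalized per 10,000 cells; IC50 from fitted concentration–response curves.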

The target is the same in data set [10]. Description: Inhibition of P-gp in human MCF7/DX1 cells assessed as cellular accumulation of NBD-Aba at 20 uM by confocal laser microscopy. Type of data set: cell-based. The note with it: mcf7/dx1, 20 µM. Summed up: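 Confocal microscopy of MCF-7/DX1 cells given NBD-Aba 5 µM, with or without inhibitor at 20 µM.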
Data set [11] has the same target. Description: Ratio of inhibition of P-gp overexpressed in human 12D7-MDR cells using NBD-Aba as substrate to inhibition of P-gp in human MCF7/DX1 cells using NBD-Aba as substrate. Type of data set: cell-based.
Data set [12] shares this target. Briefly: Inhibition of P-gp in human MCF7/DX1 cells assessed as cellular accumulation of NBD-Aba up to 100 uM after 30 mins by flow cytometry. The note with it: mcf7/dx1, 0.5 h. The data set is classed as cell-based. Summed up: as §2
Data set [13] shares this target. Briefly: Inhibition of P-gp in human MCF7/DX1 cells assessed as cellular accumulation of doxorubicin up to 100 uM after 30 mins by flow cytometry. Type of data set: cell-based. The note with it: mcf7/dx1, 0.5 h. In short, it runs like this: as §2
The target is the same in data set [14]. Description: Inhibition of P-gp in human MCF7/DX1 cells assessed as cellular accumulation of [3H]-daunomycin up to 100 uM after 30 mins by scintillation counting analysis. The data set is classed as cell-based. The settings on record: mcf7/dx1, 40 min, in the assay text read “40 mins” for “30 mins”. In short, it runs like this: as §3
The target is the same in data set [15]. Briefly: Inhibition of P-gp in human MCF7/DX1 cells assessed as cellular accumulation of BODIPY-prazosin up to 100 uM after 30 mins by flow cytometry. The data set is classed as cell-based. The note with it: mcf7/dx1, 0.5 h. In short, it runs like this: as §2

Chain of P-gp (ABCB1) (P08183 whole entry): as above

Turning to `Nc1nc(NC2CC2)c2ncn([C@H]3C=C[C@@H](COC(=O)CCC(=O)OC[C@@H]4C=C[C@H](n5cnc6c(NC7CC7)nc(N)nc65)C4)C3)c2n1`, in data set [1], the IC50 is 50 µM and the “inhibition (INH)” value was “Dose-dependent effect”.

On to `Nc1nc(NC2CC2)c2ncn([C@H]3C=C[C@@H](COC(=O)CCCCCC(=O)OC[C@@H]4C=C[C@H](n5cnc6c(NC7CC7)nc(N)nc65)C4)C3)c2n1`, for which the IC50 was 10.5 µM in [2], 4.1 µM in data set [3] and 7.7 µM in data set [1]. In addition, the “inhibition (INH)” value in [2] and in data set [1] was “Dose-dependent effect” in each case.

Consider `Nc1nc(NC2CC2)c2ncn([C@H]3C=C[C@@H](COC(=O)CCCCCCCC(=O)OC[C@@H]4C=C[C@H](n5cnc6c(NC7CC7)nc(N)nc65)C4)C3)c2n1`, for which the IC50 in data set [2] is 2.6 µM; in data set [3] it was 3.8 µM; in data set [1], 2.6 µM. The “inhibition (INH)” value in [2] and in data set [1] was “Dose-dependent effect” each time.

As to `Nc1nc(NC2CC2)c2ncn([C@H]3C=C[C@@H](COC(=O)CCCCCCCCC(=O)OC[C@@H]4C=C[C@H](n5cnc6c(NC7CC7)nc(N)nc65)C4)C3)c2n1`, the IC50 was 2.1 µM in [2], 3.6 µM in data set [3], 0.24 µM in [8] and 2.3 µM in [1]. The “inhibition (INH)” value in data set [2] is recorded as “Dose-dependent effect”; in data set [8] (human, sf9, 10 min), “Dose-dependent effect”; in [10], “Active”; in data set [1] it was “Dose-dependent effect”. The INH was determined as 5.1 µM in [4], 12.8 µM in data set [6], 11.8 µM in [7] and 9.2 µM in data set [9]. In addition, the selectivity ratio in data set [5] is 3. The Ratio in data set [11] amounted to 6.

In the case of `Nc1nc(NC2CC2)c2ncn([C@H]3C=C[C@@H](COC(=O)CCCCCCCCCCC(=O)OC[C@@H]4C=C[C@H](n5cnc6c(NC7CC7)nc(N)nc65)C4)C3)c2n1`, the IC50 is 1.8 µM in data set [2], 1.1 µM in data set [3] and 1.4 µM in data set [1]. Also, the “inhibition (INH)” value in data set [2] and in data set [1] was “Dose-dependent effect” each time.

Regarding `Nc1nc(NC2CC2)c2ncn([C@H]3C=C[C@@H](CO)C3)c2n1` [ABACAVIR], the IC50 in [2], in [3] and in data set [1] was more than 500 µM in each case. Further, the “inhibition (INH)” value in [12], in [13], in data set [14] and in data set [15] was “Not Active” each time.

The values above are taken from ChEMBL document CHEMBL3217676, “Homodimers of the Antiviral Abacavir as Modulators of P-glycoprotein Transport in Cell Culture: Probing Tether Length” (Medchemcomm, 2013).
